Results pooled from the literature.
Lines come from different studies, so protocols differ.

| SMILES | tested on | test | test system | conditions | measurement | result |
| --- | --- | --- | --- | --- | --- | --- |
| CC(C)(C)OC(=O)N[C@H]1CCN(c2cc(C(=O)NCC(=O)O)ccc2NC(=O)c2cc(Br)c(Br)[nH]2)C1 | Enterococcus faecium | microbial growth, broth dilution | ATCC35667 | – | MIC | > 32 µg/mL |
| Cc1cc(C)c(C#N)c(SCC(=O)c2ccccn2)n1 | Trypanosoma brucei | parasite growth, resazurin | RHODESIENSE | – | EC50 | 18 µM |
| Cc1[nH]c(C(=O)Nc2ccc(C(=O)NCC(=O)O)cc2N2CC[C@@H](NC(=O)OC(C)(C)C)C2)c(Cl)c1Cl | Enterococcus faecium | microbial growth, broth dilution | ATCC35667 | – | MIC | > 32 µg/mL |
| COc1ccc2c(c1)c(=O)c(C(=O)N/N=C/c1ccc([N+](=O)[O-])s1)cn2Cc1ccccc1 | Trypanosoma brucei | parasite growth, resazurin | – | 72 h | EC50 | 0.41 µM |
| Cc1[nH]c(C(=O)Nc2ccc(C(=O)NCC(=O)O)cc2N2CC[C@@H](N)C2)c(Cl)c1Cl.Cl | Enterococcus faecium | microbial growth, broth dilution | ATCC35667 | – | MIC | > 32 µg/mL |
| O=C(O)c1ccc2c(c1)nc(Nc1cccc(Cl)c1)c1ccncc12 | SK-MES-1 | cell growth or viability, crystal violet | – | 48 h | IC50 | 4.6 µM |
| Nc1ccc(/C=C/C(=O)N2CCc3c(oc4c(-c5ccc(F)cc5)cc(-c5ccc(C(=O)N6C[C@@H]7[C@H](C6)C7(F)F)nn5)cc34)C2)cn1 | CFPAC-1 | cell growth or viability, CCK-8 | – | 72 h | IC50 | > 20 µM |
| CC(C)(C)OC(=O)N1CCN(c2cc(C(=O)NCC(=O)O)ccc2NC(=O)c2cc(Br)c(Br)[nH]2)CC1 | Enterococcus faecium | microbial growth, broth dilution | ATCC35667 | – | MIC | > 32 µg/mL |
| Cc1ccc(Cn2cc(C(=O)NN)c(=O)c3cc(Oc4ccccc4)ccc32)cc1 | Trypanosoma brucei | parasite growth | RHODESIENSE | – | EC50 | 0.5 µM |
| Cn1nnc(-c2cccnc2SCC(=O)c2ccc(F)cc2)n1 | Trypanosoma brucei | parasite growth, resazurin | RHODESIENSE | – | EC50 | > 64 µM |
| Cc1[nH]c(C(=O)Nc2ccc(C(=O)NCC(=O)O)cc2N2CCN(C(=O)OC(C)(C)C)CC2)c(Cl)c1Cl | Enterococcus faecium | microbial growth, broth dilution | ATCC35667 | – | MIC | > 32 µg/mL |
| C=CC(=O)NC1CCN(c2ncc3ncnc(Nc4ccc(Oc5ccc6c(c5)ncn6C)c(C)c4)c3n2)CC1 | HCC95 | cell growth or viability | – | – | EC50 | 2.07 µM |
| COc1ccnc(SCC(=O)c2ccccc2)c1C#N | Trypanosoma brucei | parasite growth, resazurin | – | – | EC50 | > 64 µM |
| Nc1ccc(/C=C/C(=O)N2CCc3c(oc4c(-c5ccc(F)cc5)cc(-c5ccc(C(=O)N6CCOCC6)nn5)cc34)C2)cn1 | CFPAC-1 | cell growth or viability, CCK-8 | – | 72 h | IC50 | > 20 µM |
| Cc1cc(C)c(C#N)c(SCC(=O)Nc2ccccc2)n1 | Trypanosoma brucei | parasite growth, resazurin | – | – | EC50 | > 64 µM |
| O=C(N/N=C/c1ccc([N+](=O)[O-])o1)c1cn(Cc2ccccc2)c2ccc([N+](=O)[O-])cc2c1=O | Trypanosoma brucei | parasite growth, resazurin | – | 72 h | EC50 | 0.37 µM |
